Assay: Toxicity liver stage against HepG2, at 10uM
Format: cell-based
Design: test concentration 10 uM, cell line HepG2-A16-CD81EGFP
Conditions: human, HepG2-A16-CD81EGFP cells; read-out: INHIBITION
How it was run: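 Uninfected HepG2-A16-CD81EGFP cells, 3 × 10^3 per well, 1536-well, plated on prespotted compound at 10 μM final, parasite-free screening media added to match infected plates; puromycin 10 μM positive, DMSO 0.5% negative; run in parallel with 48 h PbLuc assay at 37 °C, 5% CO2; viability by CellTiter-Glo luminescence, normalized to controls.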

In order of rising cytotoxicity at 10 µM:
1. Cc1nccc(NCc2cc3n(n2)CCCN(C(=O)C2CCC2)C3)n1  -128%
2. CC1c2ncc(COc3cccnc3)n2CCN1Cc1ccco1 (centres undefined)  -105%
3. CCC(=O)c1ccc(OCC(=O)NC(C)Cc2cc(C)n[nH]2)cc1 (centres undefined)  -39.7%
4. c1cncc(-c2nccc(CN3CCC(N4CCCCC4)CC3)n2)c1  -26%
5. Cc1cccc(-c2cccc(CC3(C(=O)O)CCOCC3)c2)c1  -25.7%
6. CCCn1nc(C2CCNCC2)n(Cc2ccccc2)c1=O  -12.9%
7. Cc1c(C(=O)NC(C)C(C)C)nnn1-c1cccc2c1CCN(C)C2 (centres undefined)  -9.03%
8. COc1ccnc(N2CCN(CC(=O)N3CCOCC3)CC2)n1  -7.37%
9. CC(C)c1nc(C2CCCN(C(=O)c3ccc4c(c3)COC4)C2)no1 (centres undefined)  -7%
10. N#CC1(C(=O)NCCCNc2ccc(C(F)(F)F)cn2)CCCC1  -6.36%
11. CSc1[nH]c(=O)c(C(=O)N2CCCC2c2cccs2)cc1C#N (centres undefined)  -3.49%
12. N#Cc1cnn(-c2ccc(C(=O)N(C3CCCCC3)C3CC3)cc2)c1N  -2.54%
13. Cc1cccc(N2CC3(CCN(S(=O)(=O)c4cccs4)C3)CC2=O)c1 (centres undefined)  -1.21%
14. Cc1c[nH]c(C2COCCN2C(=O)c2n[nH]c(=O)c3ccccc23)n1 (centres undefined)  -0.555%
15. O=C(NCC(O)CO)Nc1cc(Br)ccc1F (centres undefined)  1.69%
16. c1cc(CCNc2ccc(CC3CCNC3)cn2)ccn1 (centres undefined)  3.09%
17. Cc1[nH]nc(CCC(=O)N2C[C@@H]3CC[C@H]2CN(C(=O)N(C)C)C3)c1C  3.8%
18. CN(C)C(=O)CCNC(=O)Nc1sc2ccccc2c1Cl  6.14%
19. COCCNc1ccccc1CNC(=O)NCc1cnc(C)s1  10.6%
20. COc1nc2ccn(CCc3cc(O)nc(C)n3)c(=O)c2cc1C#N  10.9%
21. Cn1cccc1C(=O)NCc1cnc2n1CCN(C(=O)c1ccoc1)C2  11.9%
22. CCOCc1ccc(CNc2nc(OC)ncc2Cl)cc1  13.2%
23. O=S1(=O)N=C(SCc2ccc(Cl)cc2)Nc2ccc(F)cc21  27.6%
24. COc1cc(CN(C)C(=O)Cc2c(C)nn(C)c2C)ccc1OC(F)F  39.2%
